High-throughput results (PubChem)
A selection: hits, their analogues and other compounds. The true share with any hit is near 3.1%.
miR-122 sensor – blocks miR-122 activity in Huh7 sensor cells; 340,000 tested, 0.3% active; activation (reporter increase), % at 12.5 µM; AID 602342; Huh7 miR-122 Renilla luciferase sensor, 48 h; neutral wells = 0, positive control = 100;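 active = mean replicate activation score at least 90 and every replicate individually at or above 90; inconclusive = only one of the two criteria met; inactive = neither criterion met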;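 note: higher luciferase means less miR-122 activity so hits act as miR-122 inhibitors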
Cneo AK release – Cryptococcus neoformans lysis via adenylate kinase release | C. neoformans lysis, adenylate kinase release luminescence, 4 h; normalised: neutral wells 0, clomiphene wells 100 | lysis activity, % at 15 µM | 360,000 tested, 0.2% active | AID 651654;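 active = mean lysis activity across replicates of at least 80%, whatever share of replicates individually reach that level; inactive = mean lysis activity below 80%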
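Assay system: log-phase C. neoformans yeast / Quantity: yeast cell density of 5 × 10^6 cells/mL / Medium: fresh YPD growth medium / Compound: single dose / Timing: static 4 h at 37 °C with compound, 1 h detection / Measured by: adenylate kinase release luminescence / Read-out: lysis from increased AK signal / Benchmarks: Clomiphene as positive lysis control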
Ecoli rRNA inh – selective bacterial rRNA inhibition in E. coli; 350,000 tested, 1.6% active; E. coli WT GFP vs humanized-ribosome RFP mutants, fluorescence, 24 h; stronger effect = lower value; DMSO median 0, no signal -100; GFP signal change (wild-type ribosome), % (no concentration beside the values);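 active = significant combined selectivity score with lowered wild-type GFP, culture density cut under 30%, mutant RFP and density less affected; inactive = any of these conditions unmet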
DENV2 CPE rescue – DENV2-induced cell death inhibition | DENV2-infected cells, cytopathic effect rescue, plate reader | CPE inhibition, % at 9.99 µM | 350,000 tested, 1.7% active; in the data active = CPE inhibition above about 20%, passing the limit was not always enough; inconclusive = no clear call, values can overlap the other calls; tested in BHK-21 cells;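 note: 0% = median of neutral control wells and 100% = median of positive control wells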
E-sel inducer – induces E-selectin expression in human endothelial cells. P16581. HUVEC E-selectin immunofluorescence imaging; normalized: neutral wells 0, TNF-alpha wells 100. activation, % at 7.58 µM. 260,000 tested, 0.37% active. AID 686992;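 active = mean E-selectin-positive cell signal at least 10% of the positive control, reached in at least 60% of replicates, without over 20% cell loss; inconclusive = no rule given, readout overlaps actives, possibly toxicity-flagged; inactive = the rest, including those meeting only one limit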
Target sequence (P16581 whole entry, looked up): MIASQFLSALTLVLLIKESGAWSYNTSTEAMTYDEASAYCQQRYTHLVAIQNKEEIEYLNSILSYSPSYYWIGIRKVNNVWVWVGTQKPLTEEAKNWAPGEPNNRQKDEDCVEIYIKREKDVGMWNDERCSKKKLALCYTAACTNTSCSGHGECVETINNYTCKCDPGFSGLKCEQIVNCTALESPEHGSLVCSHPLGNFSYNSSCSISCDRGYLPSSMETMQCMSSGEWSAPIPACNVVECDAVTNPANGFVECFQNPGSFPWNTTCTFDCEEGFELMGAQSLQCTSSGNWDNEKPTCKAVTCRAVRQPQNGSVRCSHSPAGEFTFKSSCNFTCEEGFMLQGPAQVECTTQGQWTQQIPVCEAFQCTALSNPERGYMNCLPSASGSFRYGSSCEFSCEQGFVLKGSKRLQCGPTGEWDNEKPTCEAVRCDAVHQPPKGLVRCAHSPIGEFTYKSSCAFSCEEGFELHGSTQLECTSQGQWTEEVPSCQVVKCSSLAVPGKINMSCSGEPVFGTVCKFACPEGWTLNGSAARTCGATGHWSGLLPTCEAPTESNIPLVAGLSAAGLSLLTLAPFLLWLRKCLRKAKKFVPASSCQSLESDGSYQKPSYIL
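material = human umbilical vein endothelial cells (HUVEC), E-selectin induction | quantity = 3,000 cells/well | medium = EGM-2 growth medium on 0.1% gelatin-coated wells | technique = immunofluorescence imaging | read-out basis = % PE-positive cells | control set = TNF-alpha positive control, DMSO neutral control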
Starred values were filed as active, the others as inactive; ? = inconclusive; nt = not tested or not shown; [ ] = another dose, or the depositor's remark.

SMILES | miR-122 sensor | Cneo AK release | Ecoli rRNA inh | DENV2 CPE rescue | E-sel inducer
Cc1c(C)c2cc(Cl)c(OCC(=O)NCCCn3ccnc3)cc2oc1=O | -8.8 | nt | 1.1 | -3.6 | nt
CN1C(=O)C(CC(=O)NCCc2ccccc2)N(NC(=O)c2ccc(Cl)cc2)C1=S (centres undefined) | -2.5 | 1.1 | 4.0 | 2.7 | nt
O=C(NCc1ccc(F)cc1)[C@@H]1[C@@H](CO)[C@@H]2Cn3c(cccc3=O)[C@H]1N2 | -5.7[16.7 µM] | -0.3 | -0.4 | -1.6 | -0.3
C[C@H]1CN([C@@H](C)CO)C(=O)Cc2cc(NC(=O)CCCCCC(=O)Nc3ccccc3N)ccc2O[C@@H]1CN(C)C(=O)Nc1ccc2c(c1)OCO2 | -3.2[16.7 µM] | 51.7 | 7.1 | 4.5 | 6.4
COc1ccc(S(=O)(=O)Nc2ccc3c(c2)C(=O)N([C@@H](C)CO)C[C@@H](C)[C@@H](CN(C)C(=O)CCC(F)(F)F)OCCCC[C@@H](C)O3)cc1 | -6.0[16.7 µM] | 1.1 | -1.7 | -3.4 | 0.1
Cc1ccc2nc(CSc3nnc4ccccn34)cc(=O)n2c1 | nt | nt | 4.3 | 5.5 | -0.5
COc1cccc2cc(C(=O)C3=C(O)C(=O)N(c4cc(C)on4)C3c3cccs3)oc12 (centres undefined) | nt | -0.6 | -25.6* | 8.3 | nt
Cc1ccc(C2=NN=C(NC(=O)CSc3nncn3C)SC2)cc1 | 4.5 | -0.5 | -23.1* | -1.1 | nt
CCNC(=O)Nc1ccc2c(c1)C(=O)N(C)[C@H]1CC[C@@H](CC(=O)NC3CCCCC3)O[C@@H]1CO2 | -15.6[16.7 µM] | -1.7 | 6.0 | 27.4* | 0.0
COc1cccc(S(=O)(=O)N(C)C[C@@H]2Oc3cc(C4=CCCC4)ccc3S(=O)(=O)N([C@@H](C)CO)C[C@@H]2C)c1 | -15.0[16.7 µM] | -1.6 | 5.2 | -4.0 | 0.1
Cc1cccc(/C=N/n2c(-c3cc(-c4ccccc4)n[nH]3)n[nH]c2=S)c1 | nt | nt | 8.1 | nt | 1.6
CN1CCN(C(=O)c2cc3c(c(-c4cccc(Br)c4)n2)[C@@H](CCO)N(S(=O)C(C)(C)C)C3)CC1 (some centres undefined) | -2.5 | 2.1 | 7.4 | 7.5 | 0.2
CCOC(=O)C1=CN(CC)S(=O)(=O)NC1c1cccc(OC)c1 (centres undefined) | 1.8 | 1.8 | 2.2 | 23.7* | nt
COc1ccc(NC(=O)Nc2cccc3c2O[C@H](CN(C)S(=O)(=O)c2ccc(C)cc2)[C@H](C)CN([C@H](C)CO)C3=O)cc1 | 0.0[16.7 µM] | 39.9 | -4.4 | 1.7 | -0.9
COc1ccc2c3c(n(C)c2c1)[C@@H](CO)N(Cc1ccc(F)cc1)CC31CN(CC2CCOCC2)C1 | nt | nt | 3.6 | 99.3* | -0.2
Cc1noc(C)c1NC(=O)N(C)C[C@@H]1Oc2c(NC(=O)Nc3ccc(C(F)(F)F)cc3)cccc2C(=O)N([C@@H](C)CO)C[C@H]1C | 0.5[16.7 µM] | -2.2 | nt | 6.6 | nt
CCCNC(=O)N1[C@H](CO)[C@@H](c2ccccc2)C12CN(C(=O)CC1CC1)C2 | nt | nt | 2.2 | -1.8 | -0.2
Cc1cc(OCC(=O)N(C)Cc2ccccc2)ccc1Br | 3.1 | -1.2 | -25.6 | -2.4 | nt
O=c1c([N+](=O)[O-])c(N2CCOCC2)c2ccccc2n1Cc1ccccc1 | nt | nt | -18.2 | -5.6 | -2.9
C[C@@H]1CN([C@H](C)CO)C(=O)c2cc(N(C)C)ccc2O[C@H]1CN(C)Cc1ccc(C(=O)Nc2ccccc2N)cc1 | 111.7*[16.7 µM] | -2.0 | -1.6 | 2.6 | -0.3
CS(=O)(=O)N1CC2(C1)[C@@H](c1ccccc1)[C@@H](CO)N2Cc1ccccc1 | nt | nt | -4.5 | 27.5* | 0.1
CCC(=O)N1C[C@H](C)[C@H](OC)CN(C)C(=O)c2cc(NC(=O)c3cnccn3)ccc2OC[C@H]1C | -5.5[16.7 µM] | -0.1 | -0.3 | 24.5* | 0.3
C[C@H](CO)N1C[C@H](C)[C@H](CN(C)Cc2ccc(C(=O)O)cc2)OCCCC[C@H](C)Oc2ccc(NC(=O)NC3CCCCC3)cc2C1=O | 11.1[16.7 µM] | -0.4 | 1.6 | 8.5 | 0.3
CS(=O)(=O)N1[C@H](CO)[C@@H](c2ccc(C#CC3CC3)cc2)[C@@H]1C#N | nt | 0.7 | 1.2 | 26.2* | 0.4
Cc1noc(C)c1NC(=O)N[C@@H]1C=C[C@@H](CC(=O)NCCCN(C)C)O[C@@H]1CO | nt | nt | 2.1 | nt | 0.2
SMILES | miR-122 sensor | Cneo AK release | Ecoli rRNA inh | DENV2 CPE rescue | E-sel inducer
CCOCCCNC(=O)/C=C1\Sc2ccccc2N(Cc2ccccc2F)C1=O | 1.2 | -5.1 | -17.4* | 16.3 | -0.2
O=C(c1cccc(F)c1)N1C[C@@H]2[C@H](c3ccccc31)[C@@H](CO)N2C(=O)c1cccc(F)c1 | 30.0[16.7 µM] | 56.5 | 0.9 | 8.8 | 0.1
Cc1cccc(C(=O)NC(C(=O)Nc2nc(-c3ccccn3)cs2)C(C)C)c1 (centres undefined) | nt | nt | -34.7* | nt | 2.0
CCC(=O)N1CC2(C1)[C@@H](c1ccc(-c3cccc(F)c3)cc1)[C@@H](CO)N2CC1CC1 | nt | nt | -6.7 | 20.5* | -0.2
CCCC(=O)Nc1ccc2c(c1)OC[C@H](C)N(CCC(F)(F)F)C[C@@H](C)[C@@H](OC)CN(C)C2=O | -4.1[16.7 µM] | -2.4 | -3.5 | -1.2 | -0.1
CC1(C)C(=O)N(c2ccccc2)C(=O)c2ccccc21 | nt | nt | 10.0 | -1.9 | 52.5*
Cc1cccc(NC(=S)N2CCCCCC2)c1C | -2.2 | 39.1 | 9.8 | 54.8* | 0.0
COCC(=O)Nc1ccc2c(c1)OC[C@@H](C)N(Cc1ccccc1OC)C[C@@H](C)[C@@H](OC)CN(C)C2=O | -11.1[16.7 µM] | nt | 4.7 | nt | -0.1
C(=N\Nc1nc2ccccc2s1)/c1ccccn1 | nt | nt | -29.5* | -13.5 | 1.7
CC(=O)c1ccc(Nc2nc(C(N)C3CCCCC3)cs2)cc1 (centres undefined) | 6.6 | 0.2 | 2.3 | 4.3 | 1.3
CC1=NN(c2cccc(F)c2)C(=O)/C1=C/c1ccc(N(C)C)cc1 | 15.1 | -1.1 | 2.8 | 0.8 | nt
COCC(=O)N1[C@@H](C#N)[C@@H](c2ccc(C3=CCCCC3)cc2)[C@@H]1CO | nt | -3.0 | 0.0 | 24.1* | 0.2
COC(=O)C1=C(C)N(Cc2cccc(C(F)(F)F)c2)C(=NCC2CC2)NC1c1ccc(F)cc1 (centres undefined) | nt | nt | -46.6 | 61.2* | -0.4
O=C(C[C@@H]1C=C[C@H](NC(=O)CC2CC2)[C@@H](CO)O1)NCc1ccccc1 | nt | nt | 1.9 | -4.5 | 0.7
O=C(NC(=S)Nc1nc(-c2cccc([N+](=O)[O-])c2)cs1)c1ccccc1Cl | 4.3 | nt | -19.0* | 3.6 | 0.4
